# Activity calls are given as the source filed them. The rule behind the calls is not given here.
# Tests used:
# Curvularia lunata [1] = test: Antifungal activity against Curvularia lunata MTCC 581 assessed as zone of inhibition at 40 uM after 48 hrs by disc diffusion method; format: functional
# Summary of the method: (§1)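 Spores from 4-day potato dextrose agar cultures, suspended in sterile water at 1.5 × 10⁵ CFU/mL. 0.2 mL was spread on potato dextrose agar. 5 mm filter-paper discs soaked with test compound were laid on the lawn. Incubation was 48 h at 28 °C, then the inhibition zone was measured in mm. Fluconazole was the positive control and acetone the negative control.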
# Trichoderma viride [2] = test: Antifungal activity against Trichoderma viride MTCC 1107 after 48 hrs; format: functional; details: MTCC 1107, 48 h
# Salmonella typhi [3] = test: Antimicrobial activity against Salmonella typhi ATCC 23564 assessed as diameter of inhibition zone at 80 uM after 24 hrs by Kirby -Baur disc diffusion method; format: functional, Salmonella enterica subsp. enterica serovar Typhi; details: for zone of inhibition at 80 µM: Salmonella enterica, ATCC 23564, 24 h, read-out: DIZ; for diameter of the inhibition zone (DIZ): Salmonella enterica subsp. enterica serovar Typhi
# Escherichia coli [4] = test: Antimicrobial activity against Escherichia coli ATCC 35218 assessed as diameter of inhibition zone at 80 uM after 24 hrs by Kirby -Baur disc diffusion method; format: functional
# Summary of the method: (§2)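 Kirby-Bauer disc diffusion was used. Acetone stocks (160 µM) were serially doubled down to 80, 40 and 20 µM. 4 µL of each went onto 5 mm sterile paper discs, which were dried 30 min at 50 °C. Inoculum was 1.5 × 10⁸ CFU/mL diluted to 3 × 10² CFU/mL, and 50 µL was spread on Mueller-Hinton agar. After 24 h at 37 °C the inhibition-zone diameter was measured. Ciprofloxacin served as positive control.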
# Staphylococcus aureus [5] = test: Antimicrobial activity against Staphylococcus aureus ATCC 11632 after 24 hrs by broth micro serial dilution method; format: functional
# Summary of the method: (§3)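 This was broth microdilution in autoclaved Mueller-Hinton broth. 150 µL of compound per well was serially diluted […], and 50 µL of test organism was added. Plates were incubated 24 h at 37 °C and optical density was read.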
# Curvularia lunata [6] = test: Antifungal activity against Curvularia lunata MTCC 581 assessed as zone of inhibition at 20 uM after 48 hrs by disc diffusion method; format: functional; summary of the method: as §1
# HepG2 = test: Cytotoxicity against human HepG2 cells after 24 hrs by MTT assay; format: functional, cell-based
# Summary of the method: (§4)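 The MTT assay seeded 5 × 10⁴ cells per well and grew them 24 h in RPMI 1640 with compound at 2.5–200 µM. Medium without cells was the blank and adriamycin the positive control. MTT was added for 4 h at 37 °C, formazan was solubilised, and absorbance was read at 570 nm. IC50 is the concentration that cuts viability 50% against untreated cells.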
# Bacillus cereus [7] = test: Antimicrobial activity against Bacillus cereus MTCC 7350 after 24 hrs by broth micro serial dilution method; format: functional; summary of the method: as §3
# Staphylococcus aureus [8] = test: Antimicrobial activity against Staphylococcus aureus ATCC 11632 assessed as diameter of inhibition zone at 80 uM after 24 hrs by Kirby -Baur disc diffusion method; format: functional; summary of the method: as §2
# Salmonella typhi [9] = test: Antimicrobial activity against Salmonella typhi ATCC 23564 after 24 hrs by broth micro serial dilution method; format: functional, Salmonella enterica subsp. enterica serovar Typhi; details: Salmonella enterica, ATCC 23564, 24 h
# Curvularia lunata [10] = test: Antifungal activity against Curvularia lunata MTCC 581 assessed as zone of inhibition at 80 uM after 48 hrs by disc diffusion method; format: functional; details: MTCC 581, 48 h, read-out: IZ; summary of the method: as §1
# Mus musculus = test: Antiinflammatory activity in mouse assessed as inhibition of carrageenan-induced increase in paw volume at 200 mg/kg administered 1 hr prior to carrageenan challenge measured after 3 hrs relative to control; format: functional
# Summary of the method: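 Mice were fasted 2 h and placed in groups of five. Controls received saline i.p. Phenylbutazone was given at 100 mg/kg i.p., curcumin at 200 mg/kg i.p., and derivatives at 200 mg/kg. After 1 h, 0.1 mL of 1% carrageenan in saline was injected subplantar into the right hind paw. Paw volume was followed by plethysmometer for 3 h, and % inhibition was calculated as (Vc − Vt)/Vc × 100.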
# Trichoderma viride [11] = test: Antifungal activity against Trichoderma viride MTCC 1107 assessed as zone of inhibition at 80 uM after 48 hrs by disc diffusion method; format: functional; details: MTCC 1107, 48 h, read-out: IZ; summary of the method: as §1
# Aspergillus niger [12] = test: Antifungal activity against Aspergillus niger MTCC 1108 after 48 hrs; format: functional
# Trichoderma viride [13] = test: Antifungal activity against Trichoderma viride MTCC 1107 assessed as zone of inhibition at 20 uM after 48 hrs by disc diffusion method; format: functional; summary of the method: as §1
# Aspergillus flavus [14] = test: Antifungal activity against Aspergillus flavus MTCC 1021 assessed as zone of inhibition at 80 uM after 48 hrs by disc diffusion method; format: functional; summary of the method: as §1
# Pseudomonas aeruginosa [15] = test: Antimicrobial activity against Pseudomonas aeruginosa ATCC 15499 assessed as diameter of inhibition zone at 80 uM after 24 hrs by Kirby -Baur disc diffusion method; format: functional; summary of the method: as §2
# Curvularia lunata [16] = test: Antifungal activity against Curvularia lunata MTCC 581 after 48 hrs; format: functional; details: MTCC 581, 48 h
# Trichoderma viride [17] = test: Antifungal activity against Trichoderma viride MTCC 1107 assessed as zone of inhibition at 40 uM after 48 hrs by disc diffusion method; format: functional; summary of the method: as §1
# Salmonella typhi [18] = test: Antimicrobial activity against Salmonella typhi ATCC 23564 assessed as diameter of inhibition zone at 20 uM after 24 hrs by Kirby -Baur disc diffusion method; format: functional; details: Salmonella enterica subsp. enterica serovar Typhi
# Salmonella typhi [19] = test: Antimicrobial activity against Salmonella typhi ATCC 23564 assessed as diameter of inhibition zone at 40 uM after 24 hrs by Kirby -Baur disc diffusion method; format: functional
# QG-56 = test: Cytotoxicity against human QG56 cells after 24 hrs by MTT assay; format: functional, cell-based; summary of the method: as §4
# Aspergillus niger [20] = test: Antifungal activity against Aspergillus niger MTCC 1108 assessed as zone of inhibition at 80 uM after 48 hrs by disc diffusion method; format: functional; summary of the method: as §1
# Escherichia coli [21] = test: Antimicrobial activity against Escherichia coli ATCC 35218 after 24 hrs by broth micro serial dilution method; format: functional; summary of the method: as §3
# Pseudomonas aeruginosa [22] = test: Antimicrobial activity against Pseudomonas aeruginosa ATCC 15499 after 24 hrs by broth micro serial dilution method; format: functional; summary of the method: as §3
# Aspergillus flavus [23] = test: Antifungal activity against Aspergillus flavus MTCC 1021 after 48 hrs; format: functional
# Bacillus cereus [24] = test: Antimicrobial activity against Bacillus cereus MTCC 7350 assessed as diameter of inhibition zone at 80 uM after 24 hrs by Kirby -Baur disc diffusion method; format: functional; summary of the method: as §2
# HeLa = test: Cytotoxicity against human HeLa cells after 24 hrs by MTT assay; format: functional, cell-based; summary of the method: as §4
# HCT-116 = test: Cytotoxicity against human HCT116 cells after 24 hrs by MTT assay; format: functional, cell-based; summary of the method: as §4
# Escherichia coli [25] = test: Antimicrobial activity against Escherichia coli ATCC 35218 assessed as diameter of inhibition zone at 20 uM after 24 hrs by Kirby -Baur disc diffusion method; format: functional; summary of the method: as §2
# Escherichia coli [26] = test: Antimicrobial activity against Escherichia coli ATCC 35218 assessed as diameter of inhibition zone at 40 uM after 24 hrs by Kirby -Baur disc diffusion method; format: functional; summary of the method: as §2
SMILES,MIC (Trichoderma viride [2]) [µM],zone of inhibition at 80 µM (Salmonella typhi [3]) [mm],diameter of the inhibition zone (DIZ) (Escherichia coli [4]),MIC (Staphylococcus aureus [5]),inhibition zone (IZ) (Curvularia lunata [6]),IC50 (HepG2),MIC (Bacillus cereus [7]),diameter of the inhibition zone (DIZ) (Staphylococcus aureus [8]),MIC (Salmonella typhi [9]) [µM],zone of inhibition at 80 µM (Curvularia lunata [10]) [mm],inhibition in vivo at 200 mg/kg (Mus musculus) [%],zone of inhibition at 80 µM (Trichoderma viride [11]) [mm],MIC (Aspergillus niger [12]),inhibition zone (IZ) (Trichoderma viride [13]),inhibition zone (IZ) (Aspergillus flavus [14]),diameter of the inhibition zone (DIZ) (Pseudomonas aeruginosa [15]),MIC (Curvularia lunata [16]) [µM],diameter of the inhibition zone (DIZ) (Salmonella typhi [18]),diameter of the inhibition zone (DIZ) (Bacillus cereus [24]),"MIC (Escherichia coli [21]; ATCC 35218, 24 h) [µM]",further results
COc1cc(/C=C/c2noc(/C=C/c3ccc(O)c(OC)c3)c2/N=N/c2ccc(S(N)(=O)=O)cc2)ccc1O,> 80,11,inactive,inactive,inactive,Not Active,inactive,inactive,> 80,9,24.1,11,inactive,inactive,inactive,inactive,> 80,inactive,inactive,,inhibition zone (IZ) (Curvularia lunata [1]): inactive; inhibition zone (IZ) (Trichoderma viride [17]): inactive; diameter of the inhibition zone (DIZ) (Salmonella typhi [19]; Salmonella enterica subsp. enterica serovar Typhi): inactive; IC50 (QG-56): Not Active; inhibition zone (IZ) (Aspergillus niger [20]): inactive; MIC (Escherichia coli [21]): inactive; MIC (Pseudomonas aeruginosa [22]): inactive; MIC (Aspergillus flavus [23]): inactive; IC50 (HeLa): Not Active; IC50 (HCT-116): Not Active
COc1cc(/C=C/c2noc(/C=C/c3ccc(O)c(OC)c3)c2/N=N/c2ccc(S(=O)(=O)Nc3ccccn3)cc2)ccc1O,80,15,,inactive,inactive,Not Active,inactive,inactive,80,12,27.4,12,inactive,inactive,inactive,inactive,> 80,inactive,inactive,> 80,"zone of inhibition at 40 µM (Curvularia lunata [1]; MTCC 581, 48 h, read-out: IZ): 10 mm; diameter of the inhibition zone (DIZ) (Escherichia coli [25]): inactive; zone of inhibition at 80 µM (Escherichia coli [4]; ATCC 35218, 24 h, read-out: DIZ): 10 mm; zone of inhibition at 40 µM (Trichoderma viride [17]; MTCC 1107, 48 h, read-out: IZ): 10 mm; zone of inhibition at 40 µM (Salmonella typhi [19]; Salmonella enterica, ATCC 23564, 24 h, read-out: DIZ): 9 mm; IC50 (QG-56): Not Active; inhibition zone (IZ) (Aspergillus niger [20]): inactive; MIC (Pseudomonas aeruginosa [22]; ATCC 15499, 24 h): > 80 µM; MIC (Aspergillus flavus [23]; MTCC 1021, 48 h): > 80 µM; IC50 (HeLa): Not Active; diameter of the inhibition zone (DIZ) (Escherichia coli [26]): inactive; IC50 (HCT-116): Not Active"
COc1ccc(NS(=O)(=O)c2ccc(N)cc2)nn1 [SULFAMETHOXYPYRIDAZINE],,,inactive,,,,,inactive,> 160,,,,,,,inactive,,,inactive,> 160,"diameter of the inhibition zone (DIZ) (Salmonella typhi [3]): inactive; MIC (Staphylococcus aureus [5]; ATCC 11632, 24 h): > 80 µM; MIC (Bacillus cereus [7]; MTCC 7350, 24 h): > 160 µM; MIC (Pseudomonas aeruginosa [22]; ATCC 15499, 24 h): > 160 µM"
Cc1cc(NS(=O)(=O)c2ccc(N)cc2)no1 [SULFAMETHOXAZOLE],,,inactive,,,,inactive,inactive,> 160,,,,,,,inactive,,,inactive,> 160,"diameter of the inhibition zone (DIZ) (Salmonella typhi [3]): inactive; MIC (Staphylococcus aureus [5]; ATCC 11632, 24 h): > 160 µM; MIC (Pseudomonas aeruginosa [22]): inactive"
